Only some compounds are listed: those with a hit (about 2.3% of all), similar ones and a draw of the others.
STAT3 act – increases IL-6 driven STAT3 reporter signal; U3A cells, IL-6 STAT3-luciferase reporter, luminescence; 100% = signal with IL-6 EC80 alone; activation (% of control), % at 5.6 µM; 190,000 tested, 0.91% active; AID 871;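 active means activation above the screen-wide mean of compound activation plus 3 SD, cut at about 130% in these data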
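Material: STAT3-luciferase reporter U3A cells; Probe or stimulus: IL-6 (33 ng/mL); Incubation: compound pre-incubation 1 h before IL-6, then 6 h stimulation at 37 °C; Technique: luminescence from STAT3-driven luciferase reporter; Evaluation: % activation versus median of IL-6-stimulated wells; Controls: IL-6-only high control.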
PPC-1+TRAIL kill – kills PPC-1 cancer cells in the presence of TRAIL | cell killing (% activity), % at 4 µM or 5 µM | PPC-1 cells + TRAIL, ATPLite viability luminescence | 220,000 tested, 0.41% active | AID 1443;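 active means cell killing above 50% in the first pass at 4 µM, then a duplicate retest at 5 µM averaging 50% or more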
C8 TRAIL sens – caspase-8 TRAIL sensitization; AID 624354; 360,000 tested, 1% active; inhibition (viability loss, TRAIL sensitization), % at 10 µM; NB7+C8 cells + TRAIL, ATPlite viability luminescence;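 active means compounds causing at least 50% loss of cell viability in the single-dose screen, relative to plate controls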
STAT1 blocker – reduces IFN-gamma driven STAT1 reporter signal | inhibition, % at 5.5 µM | NIH 3T3 STAT1-luciferase reporter, luminescence | 200,000 tested, 0.35% active | AID 920;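 active means inhibition above a set limit, the mean inhibition across all tested compounds plus 3 SD, cut at about 34% in these data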
STAT3 inh – inhibitors of IL-6 induced STAT3 signaling. AID 862. inhibition, % at 5.5 µM. 190,000 tested, 0.89% active. U3A cells, IL-6 STAT3-luciferase reporter, luminescence; host cell line lacks STAT1;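 active means inhibition above the mean inhibition across all screened compounds plus 3 SD, cut at about 44% in these data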
HSP90 inh – inhibitors of HSP90 luciferase refolding in rabbit reticulocyte lysate. luciferase refolding luminescence, 3 h. inhibition, % at 5.6 µM. 290,000 tested, 0.91% active;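 active means inhibition above the screen-wide mean plus 3 SD, computed separately per campaign, cut at about 16% in these data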;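 further: inhibitors lower the luminescence because luciferase stays unfolded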
PPC-1 tox – kills PPC-1 cells; shares compounds with PPC-1+TRAIL kill; PPC-1 viability, ATPlite luminescence, overnight; cytotoxicity, % at 5 µM; 1,200 tested, 50% active; AID 1447;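 active means reconfirmed compounds whose average cytotoxicity reaches 50% or more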
HSP90 inh confirm – confirmation of HSP90 inhibitors | shares compounds with HSP90 inh | rabbit reticulocyte lysate, luciferase refolding luminescence, 3 h | inhibition, % at 5.9 µM | 2,300 tested, 64% active; in the data active means inhibition above about 18%
luciferase ctr – firefly luciferase inhibition, HSP90 counter-screen; inhibition, % at 5.9 µM; AID 1847; 2,300 tested, 48% active; shares compounds with HSP90 inh; purified native firefly luciferase, luminescence;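 active means inhibition above the mean inhibition of all tested sample wells plus 3 SD, cut at about 10% in these data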
Target sequence (P08659 whole entry, looked up): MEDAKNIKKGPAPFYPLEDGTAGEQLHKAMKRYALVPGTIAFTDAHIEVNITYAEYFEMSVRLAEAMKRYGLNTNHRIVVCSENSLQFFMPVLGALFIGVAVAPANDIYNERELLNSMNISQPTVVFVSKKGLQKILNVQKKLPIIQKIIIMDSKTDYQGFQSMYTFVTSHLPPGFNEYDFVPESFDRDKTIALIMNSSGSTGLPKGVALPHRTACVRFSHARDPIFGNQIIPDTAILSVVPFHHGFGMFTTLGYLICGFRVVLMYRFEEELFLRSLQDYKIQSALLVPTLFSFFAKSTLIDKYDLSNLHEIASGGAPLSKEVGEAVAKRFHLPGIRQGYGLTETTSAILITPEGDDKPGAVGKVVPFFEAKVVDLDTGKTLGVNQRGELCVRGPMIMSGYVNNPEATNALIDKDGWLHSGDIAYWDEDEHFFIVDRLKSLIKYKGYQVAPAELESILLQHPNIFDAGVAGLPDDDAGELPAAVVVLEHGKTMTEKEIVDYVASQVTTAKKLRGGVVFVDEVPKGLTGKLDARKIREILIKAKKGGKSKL
A number is an active result.

Screening COc1ccc(N(CC(=O)Nc2ccc3c(c2)OCCO3)S(=O)(=O)c2cccc(C)c2)cc1 returned C8 TRAIL sens inactive.
Screening Cc1ccc(CSc2nc3ccncc3[nH]2)cc1 returned STAT3 act inactive, PPC-1+TRAIL kill 97, C8 TRAIL sens 93, STAT1 blocker 72, STAT3 inh 100, HSP90 inh 63, PPC-1 tox 97, HSP90 inh confirm 80 and luciferase ctr 69.
For Cc1cc(C(=O)COC(=O)c2cccn2C)c(C)n1Cc1ccco1 the results were STAT3 act inactive, PPC-1+TRAIL kill inactive, C8 TRAIL sens 63, STAT1 blocker 37, STAT3 inh 69, HSP90 inh 40, PPC-1 tox inactive, HSP90 inh confirm 66 and luciferase ctr 66.
Screening CN(C)S(=O)(=O)c1ccc(C(=O)Nc2ccc(S(=O)(=O)NC3=NCCCCC3)cc2)cc1 returned STAT3 act inactive, PPC-1+TRAIL kill inactive, C8 TRAIL sens inactive, STAT1 blocker inactive, STAT3 inh inactive, HSP90 inh inactive and PPC-1 tox inactive.
Screening Clc1ccc(OCc2cn3ccccc3n2)c2ncccc12 returned STAT3 act inactive, PPC-1+TRAIL kill inactive, C8 TRAIL sens inactive, STAT1 blocker inactive, STAT3 inh inactive and HSP90 inh inactive.
Screening Cc1cnc(NC(=O)c2ccc(OCC3CCCO3)cc2)s1 (centres undefined) returned STAT3 act inactive, PPC-1+TRAIL kill 83, C8 TRAIL sens 87, STAT1 blocker 51, STAT3 inh 78, HSP90 inh 47, PPC-1 tox 86, HSP90 inh confirm 60 and luciferase ctr 51.
`CCCCN(C(C)=O)c1ccc2c(c1)C1CC2CCN1C(=O)OCc1ccccc1` (centres undefined) gave C8 TRAIL sens inactive.
`Cc1nc2c(sc3nc(N4CCOCC4)c4c(c32)CC(C)(C)OC4)c(-c2ccccc2)c1C(=O)O` gave PPC-1+TRAIL kill inactive, C8 TRAIL sens inactive and HSP90 inh inactive.
Screening Cc1ccccc1NC(=O)c1nc[nH]c1C(=O)NCc1ccccc1 returned STAT3 act inactive, PPC-1+TRAIL kill inactive, C8 TRAIL sens inactive, STAT1 blocker inactive, STAT3 inh inactive, HSP90 inh inactive and PPC-1 tox inactive.
`Cc1nc(CN2CCN(C(=O)NC3(c4ccccc4)CC3)CC2)cs1` gave STAT3 act inactive, PPC-1+TRAIL kill inactive, C8 TRAIL sens inactive, STAT1 blocker inactive, STAT3 inh inactive, HSP90 inh inactive and PPC-1 tox inactive.
For COc1ccc2c(c1)sc1nc(-c3ccccc3)cn12 the results were STAT3 act inactive, PPC-1+TRAIL kill 93, C8 TRAIL sens 96, STAT1 blocker 71, STAT3 inh 106, HSP90 inh 63, PPC-1 tox 92, HSP90 inh confirm 90 and luciferase ctr 86.
CN(C)S(=O)(=O)c1cccc(NC(=O)CNCc2ccccn2)c1 was read as PPC-1+TRAIL kill inactive, C8 TRAIL sens inactive and HSP90 inh inactive.
For CCCOc1ccc(C2(C(=O)O)CCCC2)cc1 the results were STAT3 act inactive, PPC-1+TRAIL kill inactive, C8 TRAIL sens inactive, STAT1 blocker inactive, STAT3 inh inactive, HSP90 inh inactive and PPC-1 tox inactive.
`Clc1ccccc1/C=C/c1nc(-c2ccccn2)no1` gave PPC-1+TRAIL kill 71, C8 TRAIL sens 69, HSP90 inh 64, PPC-1 tox 67, HSP90 inh confirm 86 and luciferase ctr 83.
Cc1ccc2nc(NC(=O)c3ccco3)sc2c1 was read as STAT3 act inactive, PPC-1+TRAIL kill 70, C8 TRAIL sens 78, STAT1 blocker 59, STAT3 inh 94, HSP90 inh 45, PPC-1 tox 64, HSP90 inh confirm 83 and luciferase ctr 79.
Screening CN(C)c1ccc(-c2nc3ccccc3c(=O)[nH]2)cc1 returned PPC-1+TRAIL kill 88, C8 TRAIL sens 93, HSP90 inh 34, PPC-1 tox 88, HSP90 inh confirm 68 and luciferase ctr 53.
Screening Cc1nn(-c2ccccc2)c(Cl)c1/C=N/NC(=O)OC(C)(C)C returned STAT3 act inactive, PPC-1+TRAIL kill inactive, C8 TRAIL sens inactive, STAT1 blocker inactive, STAT3 inh inactive and HSP90 inh inactive.
`COc1ccc(N/C(=N\c2nc(C)cc(C)n2)NC(=O)C(C)C)cc1OC` gave STAT3 act inactive, PPC-1+TRAIL kill inactive, C8 TRAIL sens inactive, STAT1 blocker inactive, STAT3 inh inactive, HSP90 inh inactive and PPC-1 tox inactive.
Screening O=C(Nc1ccc2[nH]ccc2c1)c1ccccc1 returned PPC-1+TRAIL kill 81, C8 TRAIL sens 84, HSP90 inh 44, PPC-1 tox 73, HSP90 inh confirm 56 and luciferase ctr 30.
`Cc1cccc(N=C2NN=C(c3ccc4c(c3)OCCO4)CS2)c1` gave STAT3 act inactive, PPC-1+TRAIL kill inactive, C8 TRAIL sens inactive, STAT1 blocker inactive, STAT3 inh inactive, HSP90 inh 28, PPC-1 tox inactive, HSP90 inh confirm 40 and luciferase ctr 34.
CCCCCCCCCCCCCCCCn1cc[n+](CC(C)=O)c1 was read as STAT3 act inactive, PPC-1+TRAIL kill inactive, C8 TRAIL sens inactive, STAT1 blocker inactive, STAT3 inh inactive, HSP90 inh inactive and PPC-1 tox inactive.
`CCn1c(=O)c2cc(C(=O)N(C)c3cc(C)ccc3OC)sc2c2ccccc21` gave PPC-1+TRAIL kill inactive, C8 TRAIL sens inactive and HSP90 inh inactive.
Cc1ccc(-n2nnc(-c3nccn3C)n2)cc1 was read as PPC-1+TRAIL kill 55, C8 TRAIL sens 71, STAT1 blocker inactive, HSP90 inh 33, PPC-1 tox 53, HSP90 inh confirm 50 and luciferase ctr 37.
Screening COc1cccc(/C=N/NC(=S)Nc2cccc(C(=O)O)c2)c1O returned STAT3 act inactive, PPC-1+TRAIL kill inactive, C8 TRAIL sens 87, STAT1 blocker 68, STAT3 inh 66, HSP90 inh 25, PPC-1 tox inactive, HSP90 inh confirm 50 and luciferase ctr 27.
Screening C(=N\Nc1nc2ccccc2[nH]1)/c1ccccn1 returned STAT3 act inactive, PPC-1+TRAIL kill 79, C8 TRAIL sens 91, STAT1 blocker 93, STAT3 inh 111, HSP90 inh 79, PPC-1 tox 80, HSP90 inh confirm 88 and luciferase ctr 85.
`Cc1ccc2nc(Cl)c(/C=N/Nc3ccc(C(=O)O)cc3)cc2c1` gave PPC-1+TRAIL kill 87, C8 TRAIL sens 78, HSP90 inh 29, PPC-1 tox 87, HSP90 inh confirm 18 and luciferase ctr inactive.
For O=C(Nc1ccc2[nH]ccc2c1)c1ccc(F)cc1 the results were PPC-1+TRAIL kill 84, C8 TRAIL sens 88, HSP90 inh 53, PPC-1 tox 84, HSP90 inh confirm 64 and luciferase ctr 46.
Cc1ccc(S(=O)(=O)c2c(N)n(CCCO)c3nc4ccccc4nc23)cc1 was read as STAT3 act inactive, PPC-1+TRAIL kill inactive, C8 TRAIL sens inactive, STAT1 blocker inactive, STAT3 inh inactive and HSP90 inh inactive.
